Reference: ChEMBL document CHEMBL1123716, “Synthesis and tumor uptake of 5-halo-1-(2'-fluoro-2'-deoxy-beta-D-ribofuranosyl)[2-14C]uracils” (J Med Chem, 1987)

Key:
[1] = system: Mus musculus; experiment: Tissue distribution in BDF1 female mice bearing an implanted lewis lung tumor after intravenous injection in lung at 0.25 h.; type: ADME, organism-based; conditions: in vivo
Procedure, shortened: (§1)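 Female BDF₁ mice (18–20 g) carrying transplanted Lewis lung tumor received 23–193 kBq of the [2-¹⁴C]-labeled nucleoside in normal saline via tail vein. The compound was stored as a dry film and reconstituted just before use. Animals were killed at set times, and tissue ¹⁴C was measured by combustion and liquid scintillation. Values are mean ± SD % injected dose per gram of wet tissue, n = 6.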

[2] = system: Mus musculus; experiment: Tissue distribution in BDF1 female mice bearing an implanted lewis lung tumor after intravenous injection in bone at 24 h.; type: ADME, organism-based; conditions: in vivo
Procedure, shortened: (§2)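 Female BDF1 mice (18–20 g) with implanted Lewis lung tumor received the 2-14C compound by tail vein, 23–193 kBq in normal saline, reconstituted from a dry film just before use. Animals were killed at set times and tissues taken for 14C counting by combustion and liquid scintillation. Values are percent injected dose per gram wet tissue, mean ± standard deviation, six animals.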

[3] = system: Mus musculus; experiment: Tissue distribution in BDF1 female mice bearing an implanted lewis lung tumor after intravenous injection in muscle at 4 h.; type: ADME, organism-based; conditions: in vivo; procedure, shortened: as §1
[4] = system: Mus musculus; experiment: Tissue distribution in BDF1 female mice bearing an implanted lewis lung tumor after intravenous injection in skin at 1 h.; type: ADME, organism-based, Skin of body; conditions: in vivo; procedure, shortened: as §1
[5] = system: Mus musculus; experiment: Tissue distribution in BDF1 female mice bearing an implanted lewis lung tumor after intravenous injection in spleen at 0.5 h.; type: ADME, organism-based; conditions: in vivo; procedure, shortened: as §1
[6] = system: Mus musculus; experiment: Tissue distribution in BDF1 female mice bearing an implanted lewis lung tumor after intravenous injection in git(Section of intestine) at 2 h.; type: ADME, organism-based; conditions: in vivo; procedure, shortened: as §2
[7] = system: Mus musculus; experiment: Tissue distribution in BDF1 female mice bearing an implanted lewis lung tumor after intravenous injection in bone at 0.5 h.; type: ADME, organism-based; conditions: in vivo; procedure, shortened: as §2
[8] = system: Mus musculus; experiment: Tissue distribution in BDF1 female mice bearing an implanted lewis lung tumor after intravenous injection in heart at 0.25 h.; type: ADME, organism-based; conditions: in vivo; procedure, shortened: as §2
[9] = system: Mus musculus; experiment: Tissue distribution in BDF1 female mice bearing an implanted lewis lung tumor after intravenous injection in heart at 0.5 h.; type: ADME, organism-based; conditions: in vivo; procedure, shortened: as §2
[10] = system: Mus musculus; experiment: Tissue distribution in BDF1 female mice bearing an implanted lewis lung tumor after intravenous injection in heart at 2 h.; type: ADME, organism-based; conditions: in vivo; procedure, shortened: as §2
[11] = system: Mus musculus; experiment: Tissue distribution in BDF1 female mice bearing an implanted lewis lung tumor after intravenous injection in heart at 24 h.; type: ADME, organism-based; conditions: in vivo; procedure, shortened: as §2
[12] = system: Mus musculus; experiment: Tissue distribution in BDF1 female mice bearing an implanted lewis lung tumor after intravenous injection in kidney at 1 h.; type: ADME, organism-based; conditions: in vivo; procedure, shortened: as §2
[13] = system: Mus musculus; experiment: Tissue distribution in BDF1 female mice bearing an implanted lewis lung tumor after intravenous injection in kidney at 24 h.; type: ADME, organism-based; conditions: in vivo; procedure, shortened: as §1
[14] = system: Mus musculus; experiment: Tissue distribution in BDF1 female mice bearing an implanted lewis lung tumor after intravenous injection in liver at 0.25 h.; type: ADME, organism-based; conditions: in vivo; procedure, shortened: as §1
[15] = system: Mus musculus; experiment: Tissue distribution in BDF1 female mice bearing an implanted lewis lung tumor after intravenous injection in liver at 2 h.; type: ADME, organism-based; conditions: in vivo; procedure, shortened: as §1
[16] = system: Mus musculus; experiment: Tissue distribution in BDF1 female mice bearing an implanted lewis lung tumor after intravenous injection in liver at 24 h.; type: ADME, organism-based; conditions: in vivo; procedure, shortened: as §1
[17] = system: Mus musculus; experiment: Tissue distribution in BDF1 female mice bearing an implanted lewis lung tumor after intravenous injection in blood at 0.5 h.; type: ADME, organism-based; conditions: in vivo; procedure, shortened: as §2
[18] = system: Mus musculus; experiment: Tissue distribution in BDF1 female mice bearing an implanted lewis lung tumor after intravenous injection in blood at 4 h.; type: ADME, organism-based; conditions: in vivo; procedure, shortened: as §2
[19] = system: Mus musculus; experiment: Tissue distribution in BDF1 female mice bearing an implanted lewis lung tumor after intravenous injection in spleen at 1 h.; type: ADME, organism-based; conditions: in vivo; procedure, shortened: as §1
[20] = system: Mus musculus; experiment: Tissue distribution in BDF1 female mice bearing an implanted lewis lung tumor after intravenous injection in spleen at 2 h.; type: ADME, organism-based; conditions: in vivo; procedure, shortened: as §1
[21] = system: Mus musculus; experiment: Tissue distribution in BDF1 female mice bearing an implanted lewis lung tumor after intravenous injection in spleen at 24 h.; type: ADME, organism-based; conditions: in vivo; procedure, shortened: as §1
[22] = system: Mus musculus; experiment: Tissue distribution in BDF1 female mice bearing an implanted lewis lung tumor after intravenous injection in spleen at 4 h.; type: ADME, organism-based; conditions: in vivo; procedure, shortened: as §1
[23] = system: Mus musculus; experiment: Tissue distribution in BDF1 female mice bearing an implanted lewis lung tumor after intravenous injection in spleen at 8 h.; type: ADME, organism-based; conditions: in vivo; procedure, shortened: as §1
[24] = system: Mus musculus; experiment: Radioactive constituent of 5-fluorouracil in urine at 0.5 hr time interval after intravenous injection into BDF1 female mice bearing lewis lung tumor; type: ADME, organism-based; conditions: in vivo
Procedure, shortened: (§3)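 Radiolabeled nucleoside given in normal saline by tail vein, 23–193 kBq per mouse, to female BDF1 mice (18–20 g) carrying transplanted Lewis lung tumor. Urine was collected when the animals were killed. Components were identified by reverse-phase HPLC with UV at 256 nm on urine spiked with reference compounds, matched to liquid scintillation counts of the eluate. Each is reported as a percent of total urine radioactivity.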

[25] = system: Mus musculus; experiment: Tissue distribution in BDF1 female mice bearing an implanted lewis lung tumor after intravenous injection in stomach at 0.5 h.; type: ADME, organism-based; conditions: in vivo; procedure, shortened: as §1
[26] = system: Mus musculus; experiment: Tissue distribution in BDF1 female mice bearing an implanted lewis lung tumor after intravenous injection in stomach at 8 h.; type: ADME, organism-based; conditions: in vivo
Procedure, shortened: (§4)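 Female BDF1 mice (18–20 g) carrying a transplanted Lewis lung tumor were given 23–193 kBq of the [2-14C]-labelled nucleoside in normal saline by tail vein. Animals were killed at set times. Tissue 14C was counted by liquid scintillation, after combustion or directly. Values are percent of injected dose per gram wet tissue, as mean ± standard deviation of six animals.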

[27] = system: Mus musculus; experiment: Tissue distribution in BDF1 female mice bearing an implanted lewis lung tumor after intravenous injection in tumor at 0.25 h.; type: ADME, organism-based; conditions: in vivo; procedure, shortened: as §4
[28] = system: Mus musculus; experiment: Tissue distribution in BDF1 female mice bearing an implanted lewis lung tumor after intravenous injection in tumor at 1 h.; type: ADME, organism-based; conditions: in vivo; procedure, shortened: as §4
[29] = system: Mus musculus; experiment: Tissue distribution in BDF1 female mice bearing an implanted lewis lung tumor after intravenous injection in tumor at 2 h.; type: ADME, organism-based; conditions: in vivo; procedure, shortened: as §4
[30] = system: Mus musculus; experiment: Tissue distribution in BDF1 female mice bearing an implanted lewis lung tumor after intravenous injection in tumor at 24 h.; type: ADME, organism-based; conditions: in vivo; procedure, shortened: as §4
[31] = system: Mus musculus; experiment: Tissue distribution in BDF1 female mice bearing an implanted lewis lung tumor after intravenous injection in tumor at 4 h.; type: ADME, organism-based; conditions: in vivo; procedure, shortened: as §4
[32] = system: Mus musculus; experiment: Radioactive constituent of other in urine at 8 hr time interval after intravenous injection into BDF1 female mice bearing lewis lung tumor; type: ADME, organism-based; conditions: in vivo; procedure, shortened: as §3
[33] = system: Mus musculus; experiment: Radioactive constituent in urine at 0.5 hr time interval after intravenous injection into BDF1 female mice bearing lewis lung tumor; type: ADME, organism-based; conditions: in vivo; procedure, shortened: as §3
[34] = system: Mus musculus; experiment: Radioactive constituent of uracil in urine at 4 hr time interval after intravenous injection into BDF1 female mice bearing lewis lung tumor; type: ADME, organism-based; conditions: in vivo; procedure, shortened: as §3
[35] = Total urine activity excreted at 0.5 hr was estimated from the measurement of loss of tissue activity; type: ADME, tissue-based
[36] = system: Mus musculus; experiment: Tissue distribution in BDF1 female mice bearing an implanted lewis lung tumor after intravenous injection in bone at 2 h.; type: ADME, organism-based; conditions: in vivo; procedure, shortened: as §2
[37] = system: Mus musculus; experiment: Tissue distribution in BDF1 female mice bearing an implanted lewis lung tumor after intravenous injection in lung at 8 h.; type: ADME, organism-based; conditions: in vivo; procedure, shortened: as §1
[38] = system: Mus musculus; experiment: Tissue distribution in BDF1 female mice bearing an implanted lewis lung tumor after intravenous injection in blood at 24 h.; type: ADME, organism-based; conditions: in vivo; procedure, shortened: as §2
[39] = system: Mus musculus; experiment: Radioactive constituent of other in urine at 4 hr time interval after intravenous injection into BDF1 female mice bearing lewis lung tumor; type: ADME, organism-based; conditions: in vivo; procedure, shortened: as §3
[40] = system: Mus musculus; experiment: Tissue distribution in BDF1 female mice bearing an implanted lewis lung tumor after intravenous injection in skin at 2 h.; type: ADME, organism-based, Skin of body; conditions: in vivo; procedure, shortened: as §1
[41] = system: Mus musculus; experiment: Tissue distribution in BDF1 female mice bearing an implanted lewis lung tumor after intravenous injection in kidney at 0.25 h; type: ADME, organism-based; conditions: in vivo; procedure, shortened: as §2
[42] = system: Mus musculus; experiment: Tissue distribution in BDF1 female mice bearing an implanted lewis lung tumor after intravenous injection in stomach at 0.25 h; type: ADME, organism-based; conditions: in vivo; procedure, shortened: as §1

| Tissue distribution [1] | Tissue distribution [2] | Tissue distribution [3] | Tissue distribution [4] | Tissue distribution [5] | Tissue distribution [6] | Tissue distribution [7] | Tissue distribution [8] | Tissue distribution [9] | Tissue distribution [10] | Tissue distribution [11] | Tissue distribution [12] | Tissue distribution [13] | Tissue distribution [14] | Tissue distribution [15] | Tissue distribution [16] | Tissue distribution [17] | Tissue distribution [18] | Tissue distribution [19] | Tissue distribution [20] | Structure (SMILES) | other results |
| --- | --- | --- | --- | --- | --- | --- | --- | --- | --- | --- | --- | --- | --- | --- | --- | --- | --- | --- | --- | --- | --- |
| 3.37 | 0.02 | 0.02 | 0.43 | 3.77 | 0.11 | 0.85 | 3.8 | 1.71 | 0.08 | 0.005 | 8.21 | 0.01 | 3.37 | 0.08 | 0.005 | 1.59 | 0.02 | 1.44 | 0.29 | O=c1[nH]c(=O)n([C@H]2O[C@@H](CO)[C@H](O)[C@H]2F)cc1F | Tissue distribution [21]: 0.03; Tissue distribution [22]: 0.18; Tissue distribution [23]: 0.09; Total radioactivity [24]: 2.1%; Tissue distribution [25]: 0.96; Tissue distribution [26]: 0.01; Tissue distribution [27]: 5.26; Tissue distribution [28]: 2.24; Tissue distribution [29]: 0.49; Tissue distribution [30]: 0.02; Tissue distribution [31]: 0.16; Total radioactivity [32]: 38.6%; Total radioactivity [33]: 90.7%; Total radioactivity [34]: 7.3%; Total urine activity [35]: 68%; Tissue distribution [36]: 0.11; Tissue distribution [37]: 0.01; Tissue distribution [38]: 0.01; Total radioactivity [39]: 23% |
| 2.73 | 0.01 | 0.05 | 0.36 | 1.08 | 0.17 | 0.41 | 3.07 | 1.56 | 0.17 | 0.02 | 7.28 | 0.03 | 2.39 | 0.15 | 0.02 | 1.82 | 0.06 | 0.48 | 0.34 | O=c1[nH]c(=O)n([C@H]2O[C@@H](CO)[C@H](O)[C@H]2F)cc1Cl | Tissue distribution [40]: 0.13; Tissue distribution [41]: 36.2; Tissue distribution [21]: 0.06; Tissue distribution [22]: 0.17; Tissue distribution [23]: 0.15; Tissue distribution [42]: 1.41; Tissue distribution [26]: 0.05; Tissue distribution [27]: 2.62; Tissue distribution [29]: 0.34; Tissue distribution [30]: 0.03; Tissue distribution [31]: 0.23; Tissue distribution [36]: 0.08; Tissue distribution [37]: 0.03; Tissue distribution [38]: 0.01 |
